Experimental data pooled from the literature.
Compare with care: the assays were run in different laboratories.
FLT3: Receptor-type tyrosine-protein kinase FLT3 (FLT3, Homo sapiens, UniProt P36888)
FLT3 D835Y: Receptor-type tyrosine-protein kinase FLT3 (FLT3, Homo sapiens, UniProt P36888, D835Y)
FLT3 N841I: Receptor-type tyrosine-protein kinase FLT3 (FLT3, Homo sapiens, UniProt P36888, N841I)

| SMILES | target | observed | action | technique | tested at | measurement | value |
| --- | --- | --- | --- | --- | --- | --- | --- |
| O=C1C=C(Nc2ccc(OCc3cn(Cc4ccccc4)nn3)cc2)C(=O)c2ccccc21 | FLT3 | enzyme activity | inhibitor | radiometric | 10 µM | inhibition | 46% |
| CCCCC(=O)Nc1ccc(-c2ccc3ncn(CCC)c(=O)c3c2)cn1 | FLT3 D835Y | binding | – | competition with immobilised ligand | 0.5 µM | remaining binding | 96% |
| CNS(=O)(=O)c1ccc(Nc2ncc(C(F)(F)F)c(N3CCC[C@](C)(O)C3)n2)c(C)c1 | FLT3 N841I | binding | – | competition with immobilised ligand | 1 µM | remaining binding | 70% |
| Cc1n[nH]c2ccc3nc(-c4ccc(C(=O)NCCN(C)C)cc4F)c4c(c3c12)CCCC4 | FLT3 | enzyme activity | inhibitor | radiometric | 0.5 µM | remaining activity | 22% |
| C[C@H]1CC[C@H](n2c3cnccc3c3cnc(Nc4ccc5c(n4)CCN(C(=O)CO)C5)nc32)CC1 | FLT3 N841I | cell-free assay | – | – | 1 µM | remaining signal | 0% |
| C[C@]1(O)CCCN(c2nc(Nc3ccc(S(=O)(=O)N[C@H]4CC[C@H](CN5CCN(c6ccc(C7CCC(=O)NC7=O)cc6F)CC5)CC4)cc3F)ncc2C(F)(F)F)C1 (stereo partly drawn) | FLT3 N841I | binding | – | competition with immobilised ligand | 1 µM | remaining binding | 72% |
| C#Cc1cc(-c2cc(Nc3nc(N[C@@H](C)c4ccc(F)cn4)ncc3Cl)n[nH]2)ccc1C=O | FLT3 D835Y | enzyme activity | inhibitor | – | 0.2 µM | inhibition | 98.5% |
| CN1CCN(C(=O)c2ccc(NC(=O)Nc3ccc(N(C)c4ccnc(Nc5ccc(CS(C)(=O)=O)cc5)n4)cc3)cc2)CC1 | FLT3 D835Y | binding | – | – | 1 µM | remaining binding | 5.3% |
| N#Cc1ccc(NC(=O)Nc2ccccc2)cc1 | FLT3 | cell-free assay | – | competition with immobilised ligand | 25 µM | remaining binding | 100% |
| C1=C/COCc2cc(ccc2OCCN2CCCC2)Nc2nccc(n2)-c2cccc(c2)COC/1 | Receptor-type tyrosine-protein kinase FLT3 (FLT3, Homo sapiens, UniProt P36888, K663Q) | binding | – | – | 0.1 µM | remaining binding | 11% |
| C=CC(=O)N1CCC([C@@H]2CCNc3c(C(N)=O)c(-c4ccc(Oc5ccccc5)cc4)nn32)CC1 | Receptor-type tyrosine-protein kinase FLT3 (FLT3, Homo sapiens, UniProt P36888, ITD) | enzyme activity | inhibitor | – | 1 µM | inhibition | 5% |
| Cc1ccc(NC(=O)c2ccnc(C(F)(F)F)c2)cc1-c1cc(OCCO)nc(N2CCOCC2)c1 | Receptor-type tyrosine-protein kinase FLT3 (FLT3, Homo sapiens, UniProt P36888, R834Q) | binding | – | – | 1 µM | remaining binding | 100% |
| CC#CC(=O)N1CCC[C@H]1c1nc(-c2ccc(C(=O)Nc3ccccn3)cc2)c2c(N)nccn12 | Receptor-type tyrosine-protein kinase FLT3 (FLT3, Homo sapiens, UniProt P36888, D835V) | enzyme activity | inhibitor | – | 1 µM | inhibition | 1% |
| COc1ccc2[nH]c3c4[nH]c5ccc(OC)cc5c4c4c(c3c2c1)C(=O)NC4=O | FLT3 D835Y | binding | – | – | 1 µM | remaining binding | 16% |
| COc1ccc2oc(-c3ccc4nc(N)oc4c3)c/c(=N\c3ccccc3NC(=O)CCN)c2c1 | FLT3 D835Y | cell-free assay | – | – | 1 µM | remaining signal | 92% |
